Reference: ChEMBL document CHEMBL1131328 (J Med Chem, 1998)

Key:
MCF7 [1] = experiment: Inhibition of estrogen-stimulated MCF-7 cell proliferation; assay type: functional, cell-based; conditions: Homo sapiens
In short: (§1)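 MCF-7 breast tumor cells were stimulated to proliferate with 10⁻¹¹ M 17β-estradiol, with test compound added to measure inhibition of that proliferation. IC50 was derived from the inhibition.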

Rattus norvegicus [2] = experiment: Minimally effective dose(MED) (mg/kg body weight) at which a significant increase in EPO activity was observed in rats; assay type: functional; conditions: read-out: MED
In short: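 Uterine eosinophil peroxidase (EPO) activity was measured in the 4-day ovariectomized rat assay. […] Activity at the MED is given as Vmax ± standard error.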

Rattus norvegicus [3] = experiment: Percent decrease in serum cholesterol relative to OVX controls, at 0.01 mg/Kg compound dose; assay type: functional
In short: (§2)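 Ovariectomized rats were dosed daily for 4 days, and serum cholesterol was measured. Values are mean percent decrease relative to OVX controls ± SEM, n ≥ 5 per group, with significance at p ≤ 0.05. ED50 is the dose reducing serum cholesterol by 50% relative to OVX controls.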

Rattus norvegicus [4] = species on record: Rattus norvegicus; experiment: Dose required to reduce serum cholesterol by 50% relative to ovariectomized (OVX) controls; assay type: functional; in short: as §2
[5] = target: T1, Estrogen receptor (Rattus norvegicus) (UniProt P06211+Q62986)
Rattus norvegicus [6] = experiment: Percent decrease in serum cholesterol relative to OVX controls, at 1.0 mg/Kg compound dose; assay type: functional; in short: as §2
MCF7 [7] = experiment: Inhibition of estrogen-stimulated MCF-7 cell proliferation; not active; assay type: functional, cell-based, Homo sapiens; in short: as §1
[8] = target: T1, Estrogen receptor (Rattus norvegicus); experiment: Minimally effective dose(MED) (mg/kg body weight) at which a statistically significant (p<= 0.05) increase in uterine weight/body weight was observed.; assay type: functional, organism-based
In short: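 A 4-day ovariectomized rat assay with daily dosing. Uterine weight/body weight was compared with OVX controls. The MED is the lowest dose (mg/kg) giving a significant increase (p ≤ 0.05). Activity at the MED is given as percent increase over OVX controls ± standard error.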

SMILES	IC50 (MCF7 [1]) [nM]	minimal effective dose (Rattus norvegicus [2]) [mg/kg]	Decrease (Rattus norvegicus [3]) [%]	ED50 (Rattus norvegicus [4]) [mg/kg]	MED [5] [mg/kg]	Decrease (Rattus norvegicus [6]) [%]	IC50 (MCF7 [7])	MED [8] [mg/kg]
COc1ccc2c(c1)OC(c1ccc(OCCN3CCCCC3)cc1)c1c-2sc2cc(OC)ccc12 (configuration not stated)	100							
c1ccc2c(c1)OC(c1ccc(OCCN3CCCCC3)cc1)c1c-2sc2ccccc12 (configuration not stated)	80	> 10	39.8	0.7	0.1			
Oc1ccc2c(c1)OC(c1ccc(OCCN3CCCCC3)cc1)c1c-2sc2ccccc12 (configuration not stated)	20	> 10	46.5	0.5	> 10	53.7		
Oc1ccc2c(c1)OC(c1ccc(OCCN3CCCC3)cc1)c1c-2sc2cc(O)ccc12 (configuration not stated)	0.6	> 1	38.5	0.2	0.1	68		
Oc1ccc2c(c1)OC(c1ccc(OCCN3CCOCC3)cc1)c1c-2sc2cc(O)ccc12 (configuration not stated)	6	1	-48.7	> 10	1	14.3		
O=C1CCCN1CCOc1ccc(C2Oc3cc(O)ccc3-c3sc4cc(O)ccc4c32)cc1 (configuration not stated)	9	> 3	-15.2		3	4.4		
CN(C)CCOc1ccc(C2Oc3cc(O)ccc3-c3sc4cc(O)ccc4c32)cc1 (configuration not stated)	2	0.1	40.1	0.5	0.1	54.7		
Oc1ccc2c(c1)OC(c1ccc(OCCN3CCCCC3)cc1)c1c-2oc2cc(O)ccc12 (configuration not stated)	0.7	> 10	17.4	> 10	> 10			
Oc1ccc2c3c(sc2c1)-c1ccccc1OC3c1ccc(OCCN2CCCCC2)cc1 (configuration not stated)	6	> 10	25.4	1	> 10	51.5		
C#C[C@]1(O)CC[C@H]2[C@@H]3CCc4cc(O)ccc4[C@H]3CC[C@@]21C [ETHINYL ESTRADIOL]		0.1	57.1	0.005			Not Active	
O=C(c1ccc(OCCN2CCCCC2)cc1)c1c(-c2ccc(O)cc2)sc2cc(O)ccc12 [RALOXIFENE]	[…]	> 10	44.9	[…]				
Oc1ccc2c(c1)OC(c1ccc(OCCN3CCCCC3)cc1)c1c-2ccc2cc(O)ccc12 (configuration not stated)	0.4	> 10	57.2	0.02		65.7		> 10
CC/C(=C(\c1ccccc1)c1ccc(OCCN(C)C)cc1)c1ccccc1 [TAMOXIFEN]		0.1	39.2	0.2		71.1		
Oc1ccc2c(c1)OC(c1ccc(OCCN3CCCCC3)cc1)c1c-2sc2cc(O)ccc12 (configuration not stated)	0.2	> 10	62.2	0.15	> 10	47.6		
CCN(CC)CCOc1ccc(C2Oc3cc(O)ccc3-c3sc4cc(O)ccc4c32)cc1 (configuration not stated)	8	0.1	20.6	> 10	0.1	38.7		
